Activity, inhibition and fold change (FC) data for 47 molecules are collected here from ChEMBL document CHEMBL1800034, “A synthetic 7,8-dihydroxyflavone derivative promotes neurogenesis and exhibits potent antidepressant effect” (J Med Chem, 2010).

Each structure is given as a SMILES string. The source made the active and inactive calls. The calls are words filed in the database; no cut-off is given here.

Assay [1] has as its target BDNF/NT-3 growth factors receptor (Rattus norvegicus) (UniProt Q63604). As to the kind of experiment: Agonist activity at TrkB in E17 rat primary cortical neurons assessed as AKT phosphorylation at Ser 473 at 500 nM after 15 mins by ELISA. It counts as functional, cell-based. The following applies: Cerebral cortex neuron. In general terms: ELISA stands for enzyme-linked immunosorbent assay.

Assay [2] shares this target. As to the kind of experiment: Agonist activity at TrkB in E17 rat primary cortical neurons assessed as TrkB phosphorylation at 817 at 500 nM after 15 mins by immunoblotting. It is filed as functional, cell-based. The following applies: Cerebral cortex neuron. Summed up:
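Rat cortical neurons from E17 embryos, 13 DIV, were treated with 500 nM compound for 15 min. Lysates were run on 10% SDS-PAGE and immunoblotted with p-TrkB Y817 antibody at 1:20,000–40,000.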

Assay [3] has the same target. As to the kind of experiment: Agonist activity at TrkB in E17 rat primary rat cortical neurons assessed as AKT phosphorylation at Ser 473 at 500 nM after 15 mins by ELISA. It counts as functional.
For assay [4] the target is unchanged. As to the kind of experiment: Agonist activity at TrkB in E17 rat primary cortical neurons by immunoblotting. It counts as functional, cell-based. The following applies: Cerebral cortex neuron. In general terms: In western blotting, separated proteins are transferred to a membrane and probed.
Another assay has as its system Mus musculus. As to the kind of experiment: Neuroprotective activity in C57BL/6J mouse assessed as inhibition of kainic acid-induced caspase 3 activation in hippocampus region at 5 mg/kg, po administered 2 to 8 hrs prior to kainic acid challenge measured after 2 hrs by immunoblotting. It counts as functional, organism-based. More on the design: dose 5 mg/kg. Summed up: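 C57BL/6J mice dosed orally by gavage at 5 mg/kg. Kainic acid 20 mg/kg i.p. given at 0, 2 or 6 h after dosing. Mice killed 2 h after kainic acid; hippocampal lysates immunoblotted with anti-p-TrkB and anti-active caspase-3.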

Assay [5] deals with BDNF/NT-3 growth factors receptor (Rattus norvegicus) (UniProt Q63604). As to the kind of experiment: […] in E17 rat primary cortical neurons at 500 nM after 15 mins by immunoblotting. The following applies: Cerebral cortex neuron. Summed up:
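Primary cortical neurons from E17 rat embryos, 13 DIV, exposed to compound at 500 nM for 15 min. Lysates resolved on 10% SDS-PAGE and immunoblotted for phospho-TrkB (p-TrkB Y817 antibody, 1:20,000–40,000) alongside other signalling antibodies.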

Assay [6] shares this target. As to the kind of experiment: Agonist activity at TrkB in E17 rat primary cortical neurons assessed as AKT phosphorylation at Ser 473 at 500 nM after 15 mins by ELISA relative to control. The following applies: Cerebral cortex neuron. It is filed as functional, cell-based.

Sequence of BDNF/NT-3 growth factors receptor (Rattus norvegicus) (Q63604 whole entry): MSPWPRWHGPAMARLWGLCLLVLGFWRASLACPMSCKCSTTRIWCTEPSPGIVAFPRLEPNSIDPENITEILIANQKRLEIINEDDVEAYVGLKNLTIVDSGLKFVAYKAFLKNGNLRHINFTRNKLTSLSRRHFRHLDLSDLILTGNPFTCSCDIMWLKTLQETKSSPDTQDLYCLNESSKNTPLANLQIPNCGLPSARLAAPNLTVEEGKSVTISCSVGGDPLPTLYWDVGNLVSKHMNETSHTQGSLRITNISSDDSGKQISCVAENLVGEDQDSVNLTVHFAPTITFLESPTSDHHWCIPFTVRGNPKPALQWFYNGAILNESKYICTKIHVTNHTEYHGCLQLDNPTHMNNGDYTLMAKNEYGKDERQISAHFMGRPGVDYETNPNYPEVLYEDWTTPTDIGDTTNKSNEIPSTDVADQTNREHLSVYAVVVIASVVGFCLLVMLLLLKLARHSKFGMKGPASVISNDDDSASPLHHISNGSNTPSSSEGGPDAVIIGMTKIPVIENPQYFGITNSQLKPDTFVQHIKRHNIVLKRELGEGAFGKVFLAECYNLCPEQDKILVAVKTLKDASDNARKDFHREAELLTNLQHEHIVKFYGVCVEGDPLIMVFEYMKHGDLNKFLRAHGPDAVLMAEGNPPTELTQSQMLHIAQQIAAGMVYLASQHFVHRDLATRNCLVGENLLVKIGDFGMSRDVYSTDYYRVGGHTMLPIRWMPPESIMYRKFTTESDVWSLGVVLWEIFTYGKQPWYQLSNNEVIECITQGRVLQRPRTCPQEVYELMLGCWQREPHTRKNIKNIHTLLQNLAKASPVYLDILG

In the case of `COc1cccc(-c2cc(=O)c3ccc(OC)cc3o2)c1`, the outcome in assay [1] was inactive.
Same read-out and setting: next, `O=c1cc(-c2ccccc2)oc2cc(O)cc(O)c12`: “inactive”; `O=c1cc(-c2cccc(O)c2)oc2cc(O)c(O)cc12`: “Active”; `O=c1c(O)c(-c2ccccc2)oc2ccccc12`: “inactive”.
Regarding `O=c1cc(-c2ccccc2)oc2ccc(O)c(O)c12`, the outcome in assay [1] was inactive.
The same measure, in the same setting: next, `O=c1c(O)c(-c2cccc(O)c2)oc2ccccc12`: “inactive”.
In the case of `COc1ccc(-c2c(C)c3ccc(O)cc3oc2=O)cc1`, in assay [1], the result was inactive.
On to `O=c1cc(-c2ccccc2)oc2cc(O)c(O)cc12`, for which the result in assay [1] was Active.
Still for that read-out and setting: next, `O=c1cc(-c2ccc(O)c(O)c2)oc2cc(O)ccc12`: “inactive”; `O=c1cc(-c2ccccc2)oc2cc(O)c(O)c(O)c12`: “inactive”.
Turning to `O=c1cc(-c2ccccc2)oc2c(O)c(O)cc(O)c12`, the result in assay [1] and in assay [2] was Active.
For the molecule `O=c1cc(-c2cccc(O)c2)oc2c1ccc1ccccc12`, in assay [1], the result was inactive.
On to `O=c1cc(-c2cncnc2)oc2c(O)c(O)ccc12`, for which the outcome in assay [3] was Active.
For `COc1ccccc1-c1cc2ccc(O)cc2oc1=O`, the outcome in assay [1] was inactive.
For `COc1ccc(-c2cc(=O)c3ccc(O)cc3o2)cc1`, the outcome in assay [1] was inactive. The result in assay [2] was Active.
Take `O=c1cc(-c2cccc(O)c2)oc2ccccc12`: the result in assay [1] was inactive.
Turning to `O=c1c(O)c(-c2ccccc2O)oc2c(O)c(O)ccc12`, the result in assay [1] and in assay [2] was Active.
Take `COc1cccc(-c2oc3ccccc3c(=O)c2OC)c1`: in assay [1], the result was inactive.
As to `O=c1cc(-c2ccccc2)oc2cccc(O)c12`, in assay [1], the result was inactive.
`O=c1cc(-c2cccc(O)c2O)oc2ccccc12`: the result in assay [1] was inactive.
`O=c1c(O)c(-c2ccccc2O)oc2ccccc12`: in assay [1], the outcome was inactive.
On the same count and under the same terms, next, `C[S+](C)[O-]`: “inactive”; `O=c1cc(-c2ccccc2)oc2ccccc12`: “inactive”; `O=c1cc(-c2cc(O)cc(O)c2)oc2ccccc12`: “inactive”.
With `COc1ccc2c(=O)cc(-c3ccccc3)oc2c1OC`, in assay [1], the outcome was inactive. Also, the result in assay [4] was Active.
In the case of `O=c1cc(-c2ccc(O)c(O)c2)oc2ccccc12`, the result in assay [1] was inactive.
For `O=c1cc(-c2ccc(O)cc2)oc2c(O)c(O)ccc12`, in assay [2], the result was Active.
Consider `O=c1cc(-c2ccccc2)oc2cc(O)ccc12`, for which the outcome in assay [1] was inactive.
Turning to `O=c1cc(-c2ccc(O)cc2)oc2ccccc12`, the result in assay [1] was inactive.
`COc1ccc2c(=O)cc(-c3ccccc3)oc2c1O`: the outcome in assay [1], in assay [2] and in assay [4] was Active.
Regarding `O=c1cc(-c2ccc(F)cc2)[nH]c2c(O)c(O)ccc12`, the result in assay [3] was inactive.
Still for that read-out and setting: next, `O=c1cc(-c2ccccc2)[nH]c2c(O)c(O)ccc12`: “inactive”.
As to `COc1cccc(-c2cc(=O)c3ccc(O)cc3o2)c1`, the result in assay [1] was inactive.
The same measure, in the same setting: next, `O=c1c(-c2ccccc2)coc2cc(O)ccc12`: “inactive”; `COc1c(O)ccc2c(=O)c(-c3ccc(Cl)cc3)coc12`: “inactive”; `COc1cccc(-c2cc(=O)c3ccccc3o2)c1OC`: “inactive”.
As for `O=c1cc(-c2ccccc2O)oc2c(O)c(O)ccc12`, the outcome in assay [1] and in assay [2] was Active.
Turning to `O=c1c(O)c(-c2cccc(O)c2)oc2cc(O)ccc12`, in assay [1], the outcome was inactive.
The same measure, in the same setting: next, `O=c1cc(-c2ccccc2O)oc2ccccc12`: “inactive”.
Consider `C=C(C)[C@H]1CN[C@H](C(=O)O)[C@H]1CC(=O)O`, for which the inhibition result in the assay with Mus musculus was “Active”.
`O=c1cc(-c2cccc(O)c2)oc2cc(O)ccc12`: the outcome in assay [1] and in assay [2] was Active.
With `O=c1c(O)c(-c2ccc(O)c(O)c2)oc2c(O)c(O)cc(O)c12`, the inhibition result in assay [5] is “Active”.
As for `O=c1cc(-c2cccc(O)c2)oc2c(O)c(O)ccc12`, the result in assay [2] was Active. Besides, the fold change (FC) in assay [6] was found to be 2.
Turning to `O=c1cc(-c2ccc(O)cc2O)oc2ccccc12`, in assay [1], the outcome was inactive.
Same read-out and setting: next, `O=c1cc(-c2ccccc2)oc2ccc(O)cc12`: “inactive”; `COc1cc(-c2oc3cc(O)ccc3c(=O)c2O)cc(OC)c1OC`: “inactive”.
Take `O=c1c(O)c(-c2ccccc2)oc2cc(O)ccc12`: the result in assay [1] and in assay [2] was Active.
